Test results published in the array DNA melting data of Ke et al. (doi:10.1101/2024.01.08.574731).

Tests used:
[1] = folding enthalpy; higher = less favourable; fluorescence melt of hairpins on a sequencing array, two-state fit; conditions: sodium 0.088 M
In short: (§1)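 Two-state fits, bootstrapped, provided melting temperature and folding enthalpy from Cy3 fluorescence normalised to pre-quench Cy3 and to control constructs. Library hairpins with annealed Cy3 and quencher oligos were imaged on a sequenced MiSeq flow cell in 50 mM Na-HEPES pH 8.0, 25 mM NaCl, at 2.5 °C intervals up to 60 °C. Four replicates were combined with inverse-variance weighting. A 9.35 °C upward shift was applied to fitted temperatures to match UV melts.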

[2] = melting temperature; fluorescence melt of hairpins on a sequencing array, two-state fit, raised by 9.35 °C to match UV melts; conditions: sodium 0.088 M
In short: as §1

Sequence | folding enthalpy [1] | Tm [2]
GGATCCCCGAAAGGGTCC (((..(((....)))))) | -19.8 kcal/mol | 45.3 °C
GGATCCCGAAAGGGTTCC (((.(((....))).))) | -29.8 kcal/mol | 54.3 °C
GGATCCGAAAGGAATTCC ((((((....)))..))) | -14.1 kcal/mol | 32.2 °C
GGATCCGAAAGGATCTCC ((((((....)))..))) | -9.17 kcal/mol | 53.6 °C
GGATCGGGAAACCGATTC (.(((((....))))).) | -26.6 kcal/mol | 50.6 °C
GGATCTGGAAACAGGTTC (.(.(((....))).).) | -14.1 kcal/mol | 30.5 °C
GGATCTGGAAACGGATTC (.(((.(....).))).) | -28.5 kcal/mol | 31.5 °C
GGATGACCGAAAGGTTCC (((..(((....)))))) | -10.9 kcal/mol | 34.2 °C
GGATGACGAAAGTCGTCC (((.(((....))).))) | -38.4 kcal/mol | 64.5 °C
GGATGAGGAAACTCATCC (((((((....))))))) | -43.5 kcal/mol | 63.1 °C
GGATGAGGAAACTTGTCC (((..((....))..))) | -24.4 kcal/mol | 31.1 °C
GGATGCACGAAAGTGTCC (((..(((....)))))) | -14 kcal/mol | 30.8 °C
GGATGCCGAAAGGCCTCC (((.(((....))).))) | -24.9 kcal/mol | 50.5 °C
GGATGCCGAAAGGCTCC (((.(((....)))))) | -17.8 kcal/mol | 55 °C
GGATGCGAAAGCAACTCC ((((((....)))..))) | -11.9 kcal/mol | 41.8 °C
GGATGCGAAAGCACATCC ((((((....)))..))) | -19.2 kcal/mol | 42.2 °C
GGATGCGAAAGCACGTCC ((((((....)))..))) | -12 kcal/mol | 33.1 °C
GGATGCGAAAGCACTCC ((((((....))).))) | -29 kcal/mol | 49.6 °C
GGATGCGAAAGCATCTCC ((((((....)))..))) | -9.29 kcal/mol | 52.6 °C
GGATGCGAAAGCATTCC ((((((....))).))) | -16.9 kcal/mol | 55.9 °C
GGATGCGGAAACGCGTTC (.(.(((....))).).) | -17.4 kcal/mol | 41.5 °C
GGATGGAAACATCC (((((....))))) | -29.8 kcal/mol | 51.8 °C
GGATGGCGAAAGCCTCC (((.(((....)))))) | -18.6 kcal/mol | 55.6 °C

Sequence | folding enthalpy [1] | Tm [2]
GGATGGGGAAACCCGTTC (.(.(((....))).).) | -16.5 kcal/mol | 36.1 °C
GGATGTGAAAACATCC ((((((....)))))) | -38.3 kcal/mol | 58.5 °C
GGATGTGCGAAAGCATCC (((..(((....)))))) | -17.6 kcal/mol | 45.8 °C
GGATGTGGAAACATATCC ((((.((....)).)))) | -28.7 kcal/mol | 44.9 °C
GGATTAGGAAACTAATTC (.(((((....))))).) | -25.2 kcal/mol | 33.9 °C
GGATTCCGAAAGGATTCC (((.(((....))).))) | -35.8 kcal/mol | 49.7 °C
GGATTCGGAAACAAATCC (((((.(....).))))) | -22.9 kcal/mol | 35.8 °C
GGATTCGGAAACGAATTC (.(((((....))))).) | -33.2 kcal/mol | 47.7 °C
GGATTCTCGAAAGAGTCC (((..(((....)))))) | -22.7 kcal/mol | 33.5 °C
GGATTGCGAAAGCACTCC (((.(((....))).))) | -34.9 kcal/mol | 49.4 °C
GGATTGGGAAACCAACCC ((.((((....)))).)) | -31.5 kcal/mol | 41.2 °C
GGATTGGGAAACCGATCC ((((.((....)).)))) | -40.7 kcal/mol | 51 °C
GGATTGGGAAACCGATTC (.((.((....)).)).) | -19.9 kcal/mol | 31.6 °C
GGATTTGAAAAAATCC ((((((....)))))) | -34.7 kcal/mol | 49.6 °C
GGATTTGGAAACAAACCC ((.((((....)))).)) | -30.1 kcal/mol | 35.6 °C
GGATTTGGAAACAAGTCC (((.(((....))).))) | -31.5 kcal/mol | 42.7 °C
GGCAAACCGAAAGGTGCC (((..(((....)))))) | -39.1 kcal/mol | 56 °C
GGCAAACGAAAGTTCGCC (((.(((....))).))) | -47.9 kcal/mol | 53.3 °C
GGCAACGAAAGTTGAGCC ((((((....)))..))) | -15.3 kcal/mol | 45.4 °C
GGCAACGAAAGTTGGCC ((((((....))).))) | -18.7 kcal/mol | 64 °C
GGCAAGACGAAAGTCGCC (((..(((....)))))) | -18.9 kcal/mol | 54.2 °C
GGCAAGCGAAAGCTAGCC (((.(((....))).))) | -35.9 kcal/mol | 63.4 °C
GGCAATGCGAAAGCAGCC (((..(((....)))))) | -17.7 kcal/mol | 57.6 °C

Sequence | folding enthalpy [1] | Tm [2]
GGCAATGGAAACATTACC ((.((((....)))).)) | -26.7 kcal/mol | 37.3 °C
GGCACACGAAAGTGCGCC (((.(((....))).))) | -36.9 kcal/mol | 66.7 °C
GGCACAGCGAAAGCTGCC (((..(((....)))))) | -12.3 kcal/mol | 48.3 °C
GGCACCGAAAGGTAAGCC ((((((....)))..))) | -35 kcal/mol | 52.6 °C
GGCACCGAAAGGTGCGCC ((((((....)))..))) | -6.18 kcal/mol | 66.1 °C
GGCACCGAAAGGTGGGCC ((((((....)))..))) | -12.5 kcal/mol | 52.6 °C
GGCACCGAAAGGTTCGCC ((((((....)))..))) | -20 kcal/mol | 47.7 °C
GGCACCGAAAGGTTGCC ((((((....))).))) | -30.9 kcal/mol | 63 °C
GGCACCTCGAAAGAGGCC (((..(((....)))))) | -12.2 kcal/mol | 38.2 °C
GGCACGACGAAAGTCGCC (((..(((....)))))) | -8.64 kcal/mol | 38.4 °C
GGCACGGGAAACCGCACC ((..(((....)))..)) | -10.3 kcal/mol | 32.4 °C
GGCACGTCGAAAGACGCC (((..(((....)))))) | -11 kcal/mol | 40.7 °C
GGCACTCGAAAGAGGCC (((.(((....)))))) | -21.5 kcal/mol | 57.8 °C
GGCACTGGAAACAGCGCC (((.(((....))).))) | -46.1 kcal/mol | 54 °C
GGCACTGGAAACGGTGCC (((((.(....).))))) | -50.7 kcal/mol | 60.5 °C
GGCACTGGAAACGGTGTC (.(((.(....).))).) | -28.1 kcal/mol | 41.7 °C
GGCAGACGAAAGTCGCC (((.(((....)))))) | -23.1 kcal/mol | 65.2 °C
GGCAGAGAAATCTGCC ((((((....)))))) | -32.8 kcal/mol | 63.5 °C
GGCAGCACGAAAGTGGCC (((..(((....)))))) | -22.3 kcal/mol | 51 °C
GGCAGCGAAAGCTAGCC ((((((....))).))) | -32.9 kcal/mol | 62 °C
GGCAGCGAAAGCTTCGCC ((((((....)))..))) | -17.4 kcal/mol | 49.1 °C
GGCAGCGCGAAAGCGGCC (((..(((....)))))) | -17.3 kcal/mol | 58.3 °C
